Assay results published in ChEMBL document CHEMBL1146375, “Synthetic studies on novel benzimidazolopeptides with antimicrobial, cytotoxic and anthelmintic potential” (2007).
In brackets after ≈: the same amount, converted by molar mass. Residues, ends and D or L forms follow the SMILES beside them. *: point of attachment. X4 = Cc1cc2nc(-c3ccc(C(=O)*)cc3)[nH]c2cc1C

How the values were obtained:
Pontoscolex corethrurus [1] = test: Anthelmintic activity against Pontoscolex corethrurus ICARBC 408 assessed as mean paralyzing time; type: functional
Procedure, shortened: (§1)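 Earthworms exposed to test suspensions at 2 mg mL^-1 (0.2% w/v), made by triturating compound with Tween 80 (0.5%) and distilled water, then mechanically stirred 30 min. Mebendazole suspension prepared alike as reference. Paralysis and death times recorded; death confirmed by no movement in 50 °C water. Means from triplicate sets.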

Aspergillus niger = test: Antifungal activity against Aspergillus niger MUCC 177 after 48 hrs by disc diffusion method; type: functional
Procedure, shortened: (§2)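 Agar well diffusion on plates inoculated with spore suspension in normal saline from cultures on Sabouraud's broth. Wells punched and loaded with test samples or griseofulvin at 10 mg mL^-1, with DMSO as negative control. Incubated 48 h at 37 °C.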

[2] = Anthelmintic activity against Megascoplex konkanensis ICARBC 211 assessed as mean death time; type: functional; procedure, shortened: as §1
[3] = Anthelmintic activity against Megascoplex konkanensis ICARBC 211 assessed as mean paralyzing time; type: functional; procedure, shortened: as §1
Bacillus subtilis [4] = test: Antibacterial activity against Bacillus subtilis NCIM 2063 after 18 hrs by tube dilution method; type: functional; details: NCIM 2063, 18 h
Procedure, shortened: (§3)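 Tube dilution MIC. Stock diluted in sterile broth to seven concentrations from 200 to 3.1 […]. Each tube inoculated with one loopful of test bacterium and incubated 18 h at 37 °C. MIC read from presence or absence of growth.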

Microsporum audouinii [5] = test: Antifungal activity against Microsporum audouinii MUCC 545 after 48 hrs by tube dilution method; type: functional
Procedure, shortened: (§4)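 Tube dilution MIC as for bacteria (seven concentrations, 200–3.1 […]), with DMSO in place of DMF. Tubes inoculated with fungal culture and incubated 48 h at 37 °C. MIC read from presence or absence of growth.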

Trichophyton benhamiae [6] = test: Antifungal activity against Trichophyton mentagrophytes MUCC 665 after 48 hrs by disc diffusion method; type: functional, Arthroderma benhamiae; procedure, shortened: as §2
Trichophyton benhamiae [7] = test: Antifungal activity against Trichophyton mentagrophytes MUCC 665 after 48 hrs by tube dilution method; type: functional, Arthroderma benhamiae; procedure, shortened: as §4
Eudrilus [8] = test: Anthelmintic activity against Eudrilus sp. assessed as mean death time; type: functional
Procedure, shortened: (§5)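 Earthworms exposed to test suspensions at 2 mg mL−1, prepared by triturating compound with Tween 80 (0.5%) and distilled water, stirring 30 min, then diluting to 0.2% w/v. Mebendazole suspension was made the same way. Death was confirmed by moving worms into 50 °C warm water and looking for movement. Mean death time (min) taken from triplicate sets.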

Eudrilus [9] = test: Anthelmintic activity against Eudrilus sp. assessed as mean paralyzing time; type: functional; procedure, shortened: as §1
Pseudomonas aeruginosa [10] = test: Antibacterial activity against Pseudomonas aeruginosa NCIM 2034 after 18 hrs by tube dilution method; type: functional; details: NCIM 2034, 18 h; procedure, shortened: as §3
Candida albicans [11] = test: Antifungal activity against Candida albicans MUCC 29 after 48 hrs by tube dilution method; type: functional; procedure, shortened: as §4
Bacillus subtilis [12] = test: Antibacterial activity against Bacillus subtilis NCIM 2063 after 18 hrs by disc diffusion method; type: functional
Procedure, shortened: (§6)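 Modified Kirby-Bauer disc diffusion. Plates inoculated with spore suspension (about 6 × 10⁴ spores mL^-1). Sterile 6 mm paper discs carried test samples at 10 mg mL^-1; ciprofloxacin disc as reference, DMF disc as negative control. Plates held 18 h at 37 °C. Inhibition zone diameters (mm) averaged over triplicate sets.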

Microsporum audouinii [13] = test: Antifungal activity against Microsporum audouinii MUCC 545 after 48 hrs by disc diffusion method; type: functional; procedure, shortened: as §2
Candida albicans [14] = test: Antifungal activity against Candida albicans MUCC 29 after 48 hrs by disc diffusion method; type: functional; procedure, shortened: as §2
Staphylococcus aureus [15] = test: Antibacterial activity against Staphylococcus aureus NCIM 2079 after 18 hrs by disc diffusion method; type: functional; procedure, shortened: as §6
Pontoscolex corethrurus [16] = test: Anthelmintic activity against Pontoscolex corethrurus ICARBC 408 assessed as mean death time; type: functional; procedure, shortened: as §5
Pseudomonas aeruginosa [17] = test: Antibacterial activity against Pseudomonas aeruginosa NCIM 2034 after 18 hrs by disc diffusion method; type: functional; procedure, shortened: as §6
Escherichia coli [18] = test: Antibacterial activity against Escherichia coli NCIM 2065 after 18 hrs by tube dilution method; type: functional; details: NCIM 2065, 18 h
Staphylococcus aureus [19] = test: Antibacterial activity against Staphylococcus aureus NCIM 2079 after 18 hrs by tube dilution method; type: functional; details: NCIM 2079, 18 h; procedure, shortened: as §3
Escherichia coli [20] = test: Antibacterial activity against Escherichia coli NCIM 2065 after 18 hrs by disc diffusion method; type: functional; procedure, shortened: as §6

| SMILES | Time (Pontoscolex corethrurus [1]) | inhibition zone (IZ) (Aspergillus niger) | TIME [2] | TIME [3] | MIC (Bacillus subtilis [4]) | MIC (Microsporum audouinii [5]) | inhibition zone (IZ) (Trichophyton benhamiae [6]) | MIC (Trichophyton benhamiae [7]) | Time (Eudrilus [8]) | Time (Eudrilus [9]) | MIC (Pseudomonas aeruginosa [10]) | MIC (Candida albicans [11]) | inhibition zone (IZ) (Bacillus subtilis [12]) | inhibition zone (IZ) (Microsporum audouinii [13]) | inhibition zone (IZ) (Candida albicans [14]) | inhibition zone (IZ) (Staphylococcus aureus [15]) | Time (Pontoscolex corethrurus [16]) | inhibition zone (IZ) (Pseudomonas aeruginosa [17]) | MIC (Escherichia coli [18]) | MIC (Staphylococcus aureus [19]) | further results |
| --- | --- | --- | --- | --- | --- | --- | --- | --- | --- | --- | --- | --- | --- | --- | --- | --- | --- | --- | --- | --- | --- |
| COC(=O)CNC(=O)CNC(=O)c1cc(-c2nc3ccc([N+](=O)[O-])cc3[nH]2)ccc1O | 31.38 min | 17 mm | 0.608 h | 0.461 h | 25 µg/mL (≈ 58.5 µM) | 6 µg/mL (≈ 14 µM) | 15 mm | 6 µg/mL (≈ 14 µM) | 36.77 min | 25.74 min | 6 µg/mL (≈ 14 µM) | 6 µg/mL (≈ 14 µM) | 9 mm | 13 mm | 18 mm | 9 mm | 42.45 min | 22 mm | 12.5 µg/mL (≈ 29.2 µM) | 12.5 µg/mL (≈ 29.2 µM) | inhibition zone (IZ) (Escherichia coli [20]): 16 mm |
| COC(=O)[C@@H]1CCCN1C(=O)[C@@H]1CCCN1C(=O)[C@@H]1CCCN1C(=O)c1cc(-c2nc3ccc([N+](=O)[O-])cc3[nH]2)ccc1O | 30.59 min | 17 mm | 0.569 h | 0.425 h | 6 µg/mL (≈ 9.92 µM) | 6 µg/mL (≈ 9.92 µM) | 17 mm | 12.5 µg/mL (≈ 20.7 µM) | 37.44 min | 26.67 min | 6 µg/mL (≈ 9.92 µM) | 6 µg/mL (≈ 9.92 µM) | 14 mm | 13 mm | 24 mm | 11 mm | 40.38 min | 27 mm | 25 µg/mL (≈ 41.3 µM) | 12.5 µg/mL (≈ 20.7 µM) | inhibition zone (IZ) (Escherichia coli [20]): 17 mm |
| CC[C@H](C)[C@H](NC(=O)CNC(=O)[C@H](Cc1c[nH]c2ccccc12)NC(=O)c1ccc(-c2nc3cc(C)c(C)cc3[nH]2)cc1)C(=O)N[C@@H](C)C(=O)OC (X4-WGIA-OMe) | 17.22 min | 19 mm | 0.375 h | 0.221 h | 6 µg/mL (≈ 8.48 µM) | 6 µg/mL (≈ 8.48 µM) | 9 mm | 25 µg/mL (≈ 35.3 µM) | 24.1 min | 13.59 min | 6 µg/mL (≈ 8.48 µM) | 25 µg/mL (≈ 35.3 µM) | 14 mm | 10 mm | 19 mm | 10 mm | 29.57 min | 20 mm | 12.5 µg/mL (≈ 17.7 µM) | 12.5 µg/mL (≈ 17.7 µM) | inhibition zone (IZ) (Escherichia coli [20]): 18 mm |
| COC(=O)[C@@H]1CCCN1C(=O)[C@@H](NC(=O)[C@H](Cc1ccccc1)NC(=O)c1cc(I)c(-c2nc3cc(C)c(C)cc3[nH]2)c(I)c1)C(C)C | 33.64 min | 14 mm | 0.672 h | 0.454 h | 6 µg/mL (≈ 6.85 µM) | 12.5 µg/mL (≈ 14.3 µM) | 12 mm | 6 µg/mL (≈ 6.85 µM) | 45.34 min | 29.24 min | 12.5 µg/mL (≈ 14.3 µM) | 6 µg/mL (≈ 6.85 µM) | 16 mm | 10 mm | 16 mm | 12 mm | 50.22 min | 22 mm | 25 µg/mL (≈ 28.6 µM) | 25 µg/mL (≈ 28.6 µM) | inhibition zone (IZ) (Escherichia coli [20]): 16 mm |
| Cc1cc2nc(-c3ccc(O)c(C(=O)N[C@@H](Cc4c[nH]c5ccccc45)C(=O)N[C@@H](C)C(=O)N[C@@H](Cc4ccc(O)cc4)C(=O)O)c3)[nH]c2cc1C | 17.02 min | 17 mm | 0.377 h | 0.224 h | 12.5 µg/mL (≈ 17.8 µM) | 12.5 µg/mL (≈ 17.8 µM) | 15 mm | 6 µg/mL (≈ 8.54 µM) | 23.98 min | 13.25 min | 6 µg/mL (≈ 8.54 µM) | 6 µg/mL (≈ 8.54 µM) | 16 mm | 12 mm | 18 mm | 11 mm | 29.19 min | 22 mm | 12.5 µg/mL (≈ 17.8 µM) | 12.5 µg/mL (≈ 17.8 µM) | inhibition zone (IZ) (Escherichia coli [20]): 18 mm |
| COC(=O)[C@@H](NC(=O)c1cc(I)c(-c2nc3cc(C)c(C)cc3[nH]2)c(I)c1)[C@@H](C)O | 40.6 min | 15 mm | 0.987 h | 0.587 h | 6 µg/mL (≈ 9.48 µM) | 25 µg/mL (≈ 39.5 µM) | 10 mm | 10 µg/mL (≈ 15.8 µM) | 69.45 min | 31.22 min | 6 µg/mL (≈ 9.48 µM) | 6 µg/mL (≈ 9.48 µM) | 20 mm | 8 mm | 19 mm | 13 mm | 78.32 min | 23 mm | 12.5 µg/mL (≈ 19.7 µM) | 12.5 µg/mL (≈ 19.7 µM) | inhibition zone (IZ) (Escherichia coli [20]): 16 mm |
| Cc1cc2nc(-c3ccc(C(=O)N[C@@H](CC(C)C)C(=O)NCC(=O)O)cc3)[nH]c2cc1C | 36.61 min | 17 mm | 0.671 h | 0.438 h | 6 µg/mL (≈ 13.7 µM) | 25 µg/mL (≈ 57.3 µM) | 14 mm | 6 µg/mL (≈ 13.7 µM) | 40.24 min | 32.8 min | 6 µg/mL (≈ 13.7 µM) | 6 µg/mL (≈ 13.7 µM) | 13 mm | 11 mm | 19 mm | 10 mm | 48.39 min | 23 mm | 12.5 µg/mL (≈ 28.6 µM) | 12.5 µg/mL (≈ 28.6 µM) | inhibition zone (IZ) (Escherichia coli [20]): 17 mm |
